Screening data (PubChem BioAssay)
Compounds with a hit are over-represented: about 2% of the library has one in this group of screens.
M5 ag – agonists of human muscarinic M5 receptor (CHRM5). activation, % at 3 µM. CHO-K1 hM5 cells, Fluo-8 calcium fluorescence; 0% DMSO wells, 100% maximal acetylcholine response. hit rate 0.19% among 360,000. P08912;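 active = activation above the run's mean over test compounds plus 3 SD, cut at about 23% in these data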;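 note: signal is peak over basal fluorescence ratio across the kinetic read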
M1 PAM – potentiates human M1 receptor response to acetylcholine; P11229; CHO-K1 hM1, Fluo-8 calcium fluorescence, ACh EC20; 0% = ACh EC20, 100% = maximal ACh; activation, % at 3 µM; hit rate 0.088% among 360,000; in the data active = activation above about 19%, passing the limit was not always enough
Target sequence (P11229 whole entry, looked up): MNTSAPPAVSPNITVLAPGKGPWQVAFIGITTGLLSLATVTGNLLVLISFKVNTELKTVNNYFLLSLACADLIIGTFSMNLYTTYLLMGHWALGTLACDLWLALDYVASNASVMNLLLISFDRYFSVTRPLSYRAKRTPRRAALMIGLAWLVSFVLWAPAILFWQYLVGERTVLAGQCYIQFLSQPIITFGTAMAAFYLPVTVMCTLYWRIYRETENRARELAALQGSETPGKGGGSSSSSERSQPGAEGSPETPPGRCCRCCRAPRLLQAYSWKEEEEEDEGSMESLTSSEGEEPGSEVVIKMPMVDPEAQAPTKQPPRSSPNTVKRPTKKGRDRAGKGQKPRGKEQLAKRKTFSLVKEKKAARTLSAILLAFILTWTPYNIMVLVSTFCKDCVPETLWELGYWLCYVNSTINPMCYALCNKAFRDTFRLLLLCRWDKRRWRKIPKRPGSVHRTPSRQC
CHRM5 PAM – positive allosteric modulators of human muscarinic M5 receptor; CHO-K1 hM5, Fluo-8 calcium, ACh EC20 PAM; 0% = ACh EC20, 100% = ACh EC100; hit rate 0.3% among 360,000; AID 624038; activation, % at 3 µM;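 active = activation above the run cutoff, the mean activation of all test compounds plus 3 SD, cut at about 18% in these data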
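System: CHO-K1 cell line with stable human muscarinic M5 receptor expression | Also added: EC20 acetylcholine as agonist stimulus | Compound: One concentration, 3 µM final (nominal) | Timing: Fluo-8 loading 80 min at 37 °C plus 30 min room temperature | Measured by: Fluo-8 calcium dye fluorescence, kinetic read | Read-out basis: % activation, ACh-normalized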
M1 ag – human M1 muscarinic receptor agonism; P11229; activation, % at 3 µM; hit rate 0.33% among 360,000; CHO-K1 hM1, Fluo-8 calcium fluorescence, agonist mode; 0% DMSO, 100% acetylcholine EC100;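 active = activation above the run's mean compound activation plus 3 SD, cut at about 16% in these data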;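 note: peak over basal fluorescence ratio within a 140 s kinetic read after compound addition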
CHRM5 antagonist – antagonists of human muscarinic M5 receptor (CHRM5) | P08912 | hit rate 0.59% among 360,000 | CHO-hM5 cells, Fluo-8 calcium fluorescence, ACh EC80 | AID 624040 | inhibition, % at 3 µM;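 active = inhibition above a per-plate cutoff, the mean of that plate's test compounds plus 3 SD, cut at about 27% in these data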;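 note: 0% = acetylcholine EC80 with DMSO and 100% = DMSO without agonist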
M1 antag – blocks human M1 muscarinic receptor. CHO-K1 hM1, Fluo-8 calcium fluorescence, ACh EC80 antagonist. inhibition, % at 3 µM. hit rate 1.3% among 360,000. AID 588852;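 active = percent inhibition above its own plate's cutoff, namely the mean of that plate's compound wells plus 3 SD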;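 note: peak over basal fluorescence ratio during 140 s after agonist addition; 0% = ACh EC80 plus DMSO and 100% = DMSO alone without agonist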
Starred values were filed as active, the others as inactive; x = no result shown.

SMILES | M5 ag | M1 PAM | CHRM5 PAM | M1 ag | CHRM5 antagonist | M1 antag
COC(=O)C1=C(c2ccccc2OCc2ccccc2)C[C@@H]2CC[C@H]1N2C(=O)NCc1cccc(C(F)(F)F)c1 | -2 | 4 | -3 | -5 | 10 | 0
COC(=O)C1=C(c2cc3ccccc3o2)C[C@@H]2CC[C@H]1N2C | -11 | -30 | -18 | -14 | 8 | 35*
CCCCCSc1cc(OC)c(CCN(C)C)cc1OC | -9 | -25 | -10 | 2 | 5 | 49*
O=P1(c2ccccc2)CC=CC1 | 1 | 1 | 1 | -2 | -7 | -2
CC(C)[N+]12CCC(CC1)C(C(O)(c1ccccc1)c1ccccc1)C2 (centres undefined) | -21 | -26 | -30 | -8 | 43* | 93*
COC(=O)C1=C(c2cccc(OCc3ccccc3)c2)C[C@@H]2CC[C@H]1N2C(=O)NCc1ccc(C(F)(F)F)cc1 | -2 | -2 | -9 | -3 | 15 | 9
O=[N+]([O-])c1[nH]cnc1Br | 1 | -3 | -3 | 0 | 8 | 0
CC1CCC(NCCc2ccc3c(c2)OCO3)CC1 (centres undefined) | -6 | -30 | -12 | -10 | -2 | 34*
Cc1ccc(C(O)(c2ccc(C)c(C)c2)C2CN3CCC2CC3)cc1C (centres undefined) | -5 | -6 | -9 | -9 | 14 | 12
O=C1CC(N2CCC(n3c(=O)[nH]c4ccccc43)CC2)C(=O)N1Cc1ccccc1 (centres undefined) | 4 | 2 | -7 | 0 | -6 | -30
C[N+]12CCC(CC1)C(C(O)(c1cccc(Cl)c1)c1cccc(Cl)c1)C2 (centres undefined) | -20 | -25 | -30 | -5 | 74* | 97*
CC(=O)c1ccc(-c2ccccc2)cc1 | -1 | 6 | 1 | -8 | -7 | -2
CC(Cc1ccccc1Sc1ccccc1O)N(C)C (centres undefined) | -3 | -23 | -22 | -4 | 99* | 98*
CC(C)(C)C1(CCO)C(=O)NC(=S)NC1=O | 0 | 9 | 9 | -1 | 11 | -13
CCC(CO)(C(=O)OC1C[N+]2(C)CCC1CC2)c1ccccc1 (centres undefined) | -11 | -33 | -19 | -14 | 99* | 99*
C[N+]1(C)C2CCC1CC(OC(=O)C(CO)c1ccccc1)C2 (centres undefined) | -10 | -38 | -16 | -15 | 99* | 101*
Cc1nc2ccc(Br)cc2c(=O)n1-c1ccc([N+](=O)[O-])c(C(F)(F)F)c1 | 11 | -13 | -27 | 5 | 32* | 36*
CC[N+]12CCC(CC1)C(C(O)(c1ccccc1)c1ccccc1)C2 (centres undefined) | -18 | -23 | -32 | -6 | 86* | 98*
COC(=O)C1=C(c2ccccc2)C[C@@H]2CC[C@H]1N2C(=O)NCc1ccc(F)cc1 | -11 | -37 | -19 | -13 | 12 | 67*
N#Cc1ccc(NC(=S)N2Cc3ccccc3-n3nncc3C2)cc1 | 3 | 1 | -3 | 1 | 0 | -6
S=C(NCCc1ccccc1)N1Cc2ccccc2-n2nncc2C1 | 1 | -9 | 0 | -3 | -2 | 7
CC(Oc1ccc(-c2ccccc2)cc1)C(=O)O (centres undefined) | -8 | 12 | 18* | -2 | -4 | -17
C[C@]12CCC3C(CC[C@H]4C[C@H](O)CC[C@]34C)C1CC(=O)[C@@H]2O (some centres undefined) | 5 | -7 | -15 | 2 | 2 | -5
CCOC(=O)[C@]12Cc3cc(C)ccc3[C@H]1N(C)C(=O)c1cc(OC)ccc12 | -2 | x | 5 | x | -4 | x
